# According to ChEMBL document CHEMBL3232844, “Synthesis and structure activity relationships of schweinfurthin indoles” (2014):
# Assays:
# Type in all cases: functional
# [1] = Cytotoxicity against human HCT15 cells
# Outline: (§1)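 Tested in a 60-cell-line human tumor panel screen; the read-out is growth inhibition, reported as GI50 for each cell line.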
# MOLT-4 = assay: Cytotoxicity against human MOLT4 cells; outline: as §1
# IGROV-1 = assay: Cytotoxicity against human IGROV1 cells; outline: as §1
# [2] = Cytotoxicity against human NCI-ADR-RES cells; outline: as §1
# SF-295 = assay: Cytotoxicity against human SF295 cells; outline: as §1
# A549 = assay: Cytotoxicity against human A549 cells; outline: as §1
# SN12C = assay: Cytotoxicity against human SN12C cells; outline: as §1
# SF-539 = assay: Cytotoxicity against human SF539 cells; outline: as §1
# DU-145 = assay: Cytotoxicity against human DU145 cells; outline: as §1
# MDA-MB-435 = assay: Cytotoxicity against human MDA-MB-435 cells; outline: as §1
# HL-60(TB) = assay: Cytotoxicity against human HL-60(TB) cells
# Outline: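 Tested within the NCI 60-cell-line screen, with GI50 as the read-out. Values are the average of two independent experiments. The lowest concentration tested was 10 nM.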
# NCI-H23 = assay: Cytotoxicity against human NCI-H23 cells; outline: as §1
# SK-OV-3 = assay: Cytotoxicity against human SKOV3 cells; outline: as §1
# BT-549 = assay: Cytotoxicity against human BT549 cells; outline: as §1
# ACHN = assay: Cytotoxicity against human ACHN cells; outline: as §1
# [3] = Cytotoxicity against human EKVX cells; outline: as §1
# [4] = Cytotoxicity against human OVCAR8 cells; outline: as §1
# [5] = Cytotoxicity against human UO31 cells
# Outline: (§2)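 Cell line run as part of the 60-cell-line screening panel; growth inhibition was reported as a GI50 for each line.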
# A498 = assay: Cytotoxicity against human A498 cells; outline: as §1
# HT-29 = assay: Cytotoxicity against human HT-29 cells; outline: as §1
# U-251 = assay: Cytotoxicity against human U251 cells; outline: as §2
# HCT-116 = assay: Cytotoxicity against human HCT116 cells; outline: as §1
# SF-268 = assay: Cytotoxicity against human SF268 cells; outline: as §1
# [6] = Cytotoxicity against human UACC257 cells; outline: as §2
# 786-0 = assay: Cytotoxicity against human 786-0 cells; outline: as §1
# KM12 = assay: Cytotoxicity against human KM12 cells; outline: as §1
# RXF 393 = assay: Cytotoxicity against human RXF393 cells; outline: as §1
# SNB-75 = assay: Cytotoxicity against human SNB75 cells; outline: as §2
# MCF7 = assay: Cytotoxicity against human MCF7 cells; outline: as §1
# [7] = Cytotoxicity against human OVCAR3 cells; outline: as §1
# CAKI-1 = assay: Cytotoxicity against human Caki1 cells; outline: as §1
# NCI-H226 = assay: Cytotoxicity against human NCI-H226 cells; outline: as §1
# NCI-H460 = assay: Cytotoxicity against human NCI-H460 cells; outline: as §1
# T47D = assay: Cytotoxicity against human T47D cells; outline: as §2
# HCC 2998 = assay: Cytotoxicity against human HCC2998 cells; outline: as §1
# LOX IMVI = assay: Cytotoxicity against human LOXIMVI cells; outline: as §1
# [8] = Cytotoxicity against human OVCAR5 cells; outline: as §1
# MDA-MB-231 = assay: Cytotoxicity against human MDA-MB-231 cells; outline: as §1
# M14 = assay: Cytotoxicity against human M14 cells; outline: as §1
# K562 = assay: Cytotoxicity against human K562 cells; outline: as §1
# TK-10 = assay: Cytotoxicity against human TK10 cells; outline: as §2
# SK-MEL-2 = assay: Cytotoxicity against human SK-MEL-2 cells; outline: as §1
# [9] = Cytotoxicity against human OVCAR4 cells; outline: as §1
# [10] = read-out: pLC50 (the source's name) (converted)
structure (smiles),measurement,setting,value
COc1cc(/C=C/c2cc(O)c3c(c2)C[C@@H]2C(C)(C)[C@H](O)CC[C@@]2(C)O3)cc2[nH]cc(CC=C(C)C)c12,GI50,[1]; HCT-15,0.209 µM
same,CC50,"[1]; HCT-15, read-out: pLC50 (the source's name) (converted)",36.3 µM
same,TGI,"[1]; HCT-15, read-out: pTGI (converted)",4.9 µM
same,GI50,MOLT-4,0.105 µM
same,CC50,MOLT-4; [10],> 100 µM
same,TGI,MOLT-4; read-out: pTGI (converted),2.57 µM
same,GI50,IGROV-1,5.01 µM
same,CC50,IGROV-1; [10],89.1 µM
same,TGI,IGROV-1; read-out: pTGI (converted),45.7 µM
same,GI50,[2],7.59 µM
same,CC50,[2]; [10],85.1 µM
same,TGI,[2]; read-out: pTGI (converted),46.8 µM
same,GI50,SF-295; read-out: GI50,< 0.023 µM
same,GI50,SF-295; read-out: pGI50 (converted),0.0234 µM
same,CC50,SF-295; [10],6.46 µM
same,TGI,SF-295; read-out: pTGI (converted),0.115 µM
same,GI50,A549,2.4 µM
same,CC50,A549; [10],67.6 µM
same,TGI,A549; read-out: pTGI (converted),38.9 µM
same,GI50,SN12C,8.51 µM
same,LC50,SN12C,75.9 µM
same,TGI,SN12C; read-out: pTGI (converted),45.7 µM
same,GI50,SF-539,0.01 µM
same,CC50,SF-539; [10],24.5 µM
same,TGI,SF-539; read-out: pTGI (converted),4.47 µM
same,GI50,DU-145,5.25 µM
same,LC50 (50% lethal concentration),DU-145,64.6 µM
same,TGI,DU-145; read-out: pTGI (converted),39.8 µM
same,GI50,MDA-MB-435,0.437 µM
same,CC50,MDA-MB-435; [10],95.5 µM
same,TGI,MDA-MB-435; read-out: pTGI (converted),38 µM
same,GI50,HL-60(TB),0.0646 µM
same,CC50,HL-60(TB); [10],79.4 µM
same,TGI,HL-60(TB); read-out: pTGI (converted),18.2 µM
same,GI50,NCI-H23,1.55 µM
same,CC50,NCI-H23; [10],66.1 µM
same,TGI,NCI-H23; read-out: pTGI (converted),26.9 µM
same,GI50,SK-OV-3,4.68 µM
same,LC50,SK-OV-3,77.6 µM
same,TGI,SK-OV-3; read-out: pTGI (converted),39.8 µM
same,GI50,BT-549,0.479 µM
same,CC50,BT-549; [10],67.6 µM
same,TGI,BT-549; read-out: pTGI (converted),41.7 µM
same,GI50,ACHN,3.63 µM
same,LC50 (concentration killing 50% of cells),ACHN,61.7 µM
same,TGI,ACHN; read-out: pTGI (converted),38 µM
same,GI50,[3],3.89 µM
same,CC50,[3]; [10],81.3 µM
same,TGI,[3]; read-out: pTGI (converted),39.8 µM
same,GI50,[4]; OVCAR-8,11.5 µM
same,CC50,"[4]; OVCAR-8, read-out: pLC50 (the source's name) (converted)",79.4 µM
same,TGI,"[4]; OVCAR-8, read-out: pTGI (converted)",47.9 µM
same,GI50,[5]; UO-31,0.129 µM
same,LC50,[5]; UO-31,69.2 µM
same,TGI,"[5]; UO-31, read-out: pTGI (converted)",21.4 µM
same,GI50,A498,0.0661 µM
same,CC50,A498; [10],44.7 µM
same,TGI,A498; read-out: pTGI (converted),2.69 µM
same,GI50,HT-29,0.832 µM
same,CC50,HT-29; [10],21.4 µM
same,TGI,HT-29; read-out: pTGI (converted),5.37 µM
same,GI50,U-251,0.01 µM
same,CC50,U-251; [10],60.3 µM
same,TGI,U-251; read-out: pTGI (converted),32.4 µM
same,GI50,HCT-116,0.339 µM
same,CC50,HCT-116; [10],64.6 µM
same,TGI,HCT-116; read-out: pTGI (converted),36.3 µM
same,GI50,SF-268,0.851 µM
same,CC50,SF-268; [10],69.2 µM
same,TGI,SF-268; read-out: pTGI (converted),38.9 µM
same,GI50,[6]; UACC-257,14.5 µM
same,CC50,"[6]; UACC-257, read-out: pLC50 (the source's name) (converted)",77.6 µM
same,TGI,"[6]; UACC-257, read-out: pTGI (converted)",49 µM
same,GI50,786-0,0.01 µM
same,LC50 (concentration killing 50% of cells),786-0,21.4 µM
same,TGI,786-0; read-out: pTGI (converted),2.45 µM
same,GI50,KM12,2.95 µM
same,CC50,KM12; [10],33.1 µM
same,TGI,KM12; read-out: pTGI (converted),10.2 µM
same,GI50,RXF 393,0.01 µM
same,LC50,RXF 393,8.51 µM
same,TGI,RXF 393; read-out: pTGI (converted),0.0339 µM
same,GI50,SNB-75,0.01 µM
same,CC50,SNB-75; [10],64.6 µM
same,TGI,SNB-75; read-out: pTGI (converted),10.5 µM
same,GI50,MCF7,0.537 µM
same,LC50,MCF7,55 µM
same,TGI,MCF7; read-out: pTGI (converted),12.3 µM
same,GI50,[7]; OVCAR-3,8.71 µM
same,CC50,"[7]; OVCAR-3, read-out: pLC50 (the source's name) (converted)",63.1 µM
same,TGI,"[7]; OVCAR-3, read-out: pTGI (converted)",36.3 µM
same,GI50,CAKI-1,0.245 µM
same,LC50,CAKI-1,79.4 µM
same,TGI,CAKI-1; read-out: pTGI (converted),17 µM
same,GI50,NCI-H226,8.32 µM
same,CC50,NCI-H226; [10],72.4 µM
same,TGI,NCI-H226; read-out: pTGI (converted),33.1 µM
same,GI50,NCI-H460,0.209 µM
same,CC50,NCI-H460; [10],66.1 µM
same,TGI,NCI-H460; read-out: pTGI (converted),26.9 µM
same,GI50,T47D,8.13 µM
same,CC50,T47D; [10],> 100 µM
same,TGI,T47D; read-out: pTGI (converted),39.8 µM
same,GI50,HCC 2998,6.03 µM
same,CC50,HCC 2998; [10],67.6 µM
same,TGI,HCC 2998; read-out: pTGI (converted),37.2 µM
same,GI50,LOX IMVI,0.282 µM
same,CC50,LOX IMVI; [10],30.9 µM
same,TGI,LOX IMVI; read-out: pTGI (converted),6.61 µM
same,GI50,[8]; OVCAR-5,5.37 µM
same,CC50,"[8]; OVCAR-5, read-out: pLC50 (the source's name) (converted)",60.3 µM
same,TGI,"[8]; OVCAR-5, read-out: pTGI (converted)",30.2 µM
same,GI50,MDA-MB-231,0.891 µM
same,LC50,MDA-MB-231,45.7 µM
same,TGI,MDA-MB-231; read-out: pTGI (converted),9.77 µM
same,GI50,M14,0.537 µM
same,CC50,M14; [10],64.6 µM
same,TGI,M14; read-out: pTGI (converted),32.4 µM
same,GI50,K562,0.138 µM
same,CC50,K562; [10],> 100 µM
same,TGI,K562; read-out: pTGI (converted),9.77 µM
same,GI50,TK-10,8.32 µM
same,LC50,TK-10,69.2 µM
same,TGI,TK-10; read-out: pTGI (converted),40.7 µM
same,GI50,SK-MEL-2,0.105 µM
same,CC50,SK-MEL-2; [10],50.1 µM
same,TGI,SK-MEL-2; read-out: pTGI (converted),5.25 µM
same,GI50,[9]; OVCAR-4,10.7 µM
same,CC50,"[9]; OVCAR-4, read-out: pLC50 (the source's name) (converted)",77.6 µM
same,TGI,"[9]; OVCAR-4, read-out: pTGI (converted)",47.9 µM
